From PMC9017786 (Peptide science (Hoboken, N.J.), 2020)

Assay: Transmission electron microscopy of the peptide assemblies
Type: physicochemical
Conditions: TEM; after ALP 1 U/mL, 1.0 wt% in PBS buffer pH 7.4, 24 hours, 37 °C
Summary of the method: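 Phosphopeptide (1.0 wt% total, pH 7.4 PBS) was dephosphorylated with alkaline phosphatase (1 U/mL) for 24 h at 37 °C. Samples went onto 400 mesh copper grids coated with continuous carbon film (~35 nm), were stained with uranyl acetate and air-dried, then imaged by TEM. Nanofiber width was measured from the images.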

Diameter (width) of the nanofibers: 7 ± 2 nm
Substance: Nap-wwy [compound 1]
